Test results taken from ChEMBL document CHEMBL5724801, “EUbOPEN Chemogenomics Library - Multiplex” (2024).
Several values for one entry are separate records, joined by “and”; a condition that tells them apart may be missing. Equal values may be shown once.

What follows are molecules tested on U2OS (assay: Multiplex assay against U2OS). Conditions: human, 12 h, 1 µM, compound concentration 1 uM.
Assay type: toxicity, cell-based
Procedure, shortened: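 Four dyes were applied at seeding to live cells: Hoechst33342, BioTracker Green Microtubule Cytoskeleton Dye, MitoTracker Red and Annexin V Alexa Fluor 680. Imaging after compound addition used a CQ1 microscope at 37°C and 5% CO2. CellPathfinder machine-learning gating then sorted cells into Hoechst high-intensity objects or normal cells, normal cells into healthy, pyknosed or fragmented nuclei, and pyknosed cells into mitotic or apoptotic, with tubulin, mitochondrial-mass and membrane-permeability phenotypes given as per cents of healthy-nucleus cells.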

Compound	Population Apoptotic (%)	Population Fragmented Nuclei (%)	Population Healthy Nuclei (%)	Population Hoechst High Intensity Objects (%)	Population Membrane Permeable-Phenotype (%)	Population Mitotic Cells (%)	Population Normal (%)	Population Pyknosed Nuclei (%)	Population Tubulin-Different-Phenotype (%)	Total Cell Count
Cl.Cl.N#Cc1ccc(O[C@@H]2c3ccccc3C[C@H]2N2CCC[C@@H](N)C2)c(Cl)c1	27.27% and 23.68%	3.65% and 1.32%	79.64% and 73.51%	0	24.05% and 54.05%	72.73% and 76.32%	100	16.72% and 25.17%	57.25% and 71.17%	329 and 151
COc1ccc2nc3ccc(OC)cc3c(SCCCN)c2c1.Cl	33.33% and 48.15%	5.01% and 5.7%	88.22% and 80.31%	0	0.85% and 1.94%	66.67% and 51.85%	100	6.77% and 13.99%	1.14% and 0%	399 and 193

Same assay, conditions: human, 12 h, 1 µM, compound concentration 1 uM

Compound	Population Mitochondria Different-Phenotype (%)
COc1ccc2nc3ccc(OC)cc3c(SCCCN)c2c1.Cl	0% and 12.26%

Same assay, conditions: human, 12 h, 10 µM, compound concentration 10 uM

Compound	Population Apoptotic (%)	Population Fragmented Nuclei (%)	Population Healthy Nuclei (%)	Population Hoechst High Intensity Objects (%)	Population Membrane Permeable-Phenotype (%)	Population Mitochondria Different-Phenotype (%)	Population Mitotic Cells (%)	Population Normal (%)	Population Pyknosed Nuclei (%)	Population Tubulin-Different-Phenotype (%)
Cl.Cl.N#Cc1ccc(O[C@@H]2c3ccccc3C[C@H]2N2CCC[C@@H](N)C2)c(Cl)c1	46.21% and 25.32%	4.14% and 2.88%	56.8% and 40.29%	0%	11.98% and 32.14%	63.54% and 89.29%	53.79% and 74.68%	100%	39.05% and 56.83%	88.02% and 89.29%
COc1ccc2nc3ccc(OC)cc3c(SCCCN)c2c1.Cl	50% and 100%	77.73% and 91.54%	21.48% and 8.25%	8.43% and 7.62%				91.57% and 92.38%	0.79% and 0.21%	28.57% and 40.17%

Same assay, conditions: human, 12 h, 10 µM, compound concentration 10 uM

Compound	Total Cell Count
Cl.Cl.N#Cc1ccc(O[C@@H]2c3ccccc3C[C@H]2N2CCC[C@@H](N)C2)c(Cl)c1	338 and 139
COc1ccc2nc3ccc(OC)cc3c(SCCCN)c2c1.Cl	1388 and 1535

Same assay, conditions: human, 24 h, 1 µM, compound concentration 1 uM

Compound	Population Apoptotic (%)	Population Fragmented Nuclei (%)	Population Healthy Nuclei (%)	Population Hoechst High Intensity Objects (%)	Population Membrane Permeable-Phenotype (%)	Population Mitotic Cells (%)	Population Normal (%)	Population Pyknosed Nuclei (%)	Population Tubulin-Different-Phenotype (%)	Total Cell Count
Cl.Cl.N#Cc1ccc(O[C@@H]2c3ccccc3C[C@H]2N2CCC[C@@H](N)C2)c(Cl)c1	47.5% and 39.47%	2.74% and 2.58%	77.31% and 72.9%	0	19.35% and 35.4%	52.5% and 60.53%	100	19.95% and 24.52%	32.58% and 69.03%	401 and 155
COc1ccc2nc3ccc(OC)cc3c(SCCCN)c2c1.Cl	29.73% and 51.52%	3.05% and 1.4%	89.9% and 83.18%	0	0.85% and 2.81%	70.27% and 48.48%	100	7.05% and 15.42%	1.06% and 1.69%	525 and 214

Same assay, conditions: human, 24 h, 1 µM, compound concentration 1 uM

Compound	Population Mitochondria Different-Phenotype (%)
COc1ccc2nc3ccc(OC)cc3c(SCCCN)c2c1.Cl	0% and 7.3%

Same assay, conditions: human, 24 h, 10 µM, compound concentration 10 uM

Compound	Population Apoptotic (%)	Population Fragmented Nuclei (%)	Population Healthy Nuclei (%)	Population Hoechst High Intensity Objects (%)	Population Membrane Permeable-Phenotype (%)	Population Mitochondria Different-Phenotype (%)	Population Mitotic Cells (%)	Population Normal (%)	Population Pyknosed Nuclei (%)	Population Tubulin-Different-Phenotype (%)
Cl.Cl.N#Cc1ccc(O[C@@H]2c3ccccc3C[C@H]2N2CCC[C@@H](N)C2)c(Cl)c1	64.9% and 68.09%	3.82% and 4.96%	51.76% and 28.37%	0%	9.09% and 12.5%	73.3% and 92.5%	35.1% and 31.91%	100%	44.41% and 66.67%	88.64% and 90%
COc1ccc2nc3ccc(OC)cc3c(SCCCN)c2c1.Cl	50% and 78.57%	75.02% and 91.84%		12.85% and 7.48%			50% and 21.43%	87.15% and 92.52%	0.64% and 0.94%	6.62% and 18.52%

Same assay, conditions: human, 24 h, 10 µM, compound concentration 10 uM

Compound	Total Cell Count
Cl.Cl.N#Cc1ccc(O[C@@H]2c3ccccc3C[C@H]2N2CCC[C@@H](N)C2)c(Cl)c1	340 and 141
COc1ccc2nc3ccc(OC)cc3c(SCCCN)c2c1.Cl	1424 and 1617

Same assay, conditions: human, 48 h, 1 µM, compound concentration 1 uM

Compound	Population Apoptotic (%)	Population Fragmented Nuclei (%)	Population Healthy Nuclei (%)	Population Hoechst High Intensity Objects (%)	Population Mitotic Cells (%)	Population Normal (%)	Population Pyknosed Nuclei (%)	Population Membrane Permeable-Phenotype (%)	Population Mitochondria Different-Phenotype (%)	Population Tubulin-Different-Phenotype (%)
Cl.Cl.N#Cc1ccc(O[C@@H]2c3ccccc3C[C@H]2N2CCC[C@@H](N)C2)c(Cl)c1	60.55% and 72.41%	2.44% and 3.43%	79.8% and 63.43%	0	39.45% and 27.59%	100	17.75% and 33.14%			
COc1ccc2nc3ccc(OC)cc3c(SCCCN)c2c1.Cl	46.15% and 46.51%	3.96% and 4.36%	90.62% and 82.24%	0	53.85% and 53.49%	100	5.42% and 13.4%	1.03% and 0.76%	0% and 2.65%	0.8% and 1.52%

Same assay, conditions: human, 48 h, 1 µM, compound concentration 1 uM

Compound	Total Cell Count
COc1ccc2nc3ccc(OC)cc3c(SCCCN)c2c1.Cl	960 and 321

Same assay, conditions: human, 48 h, 10 µM, compound concentration 10 uM

Compound	Population Apoptotic (%)	Population Fragmented Nuclei (%)	Population Healthy Nuclei (%)	Population Hoechst High Intensity Objects (%)	Population Membrane Permeable-Phenotype (%)	Population Mitochondria Different-Phenotype (%)	Population Normal (%)	Population Pyknosed Nuclei (%)	Population Tubulin-Different-Phenotype (%)	Total Cell Count
Cl.Cl.N#Cc1ccc(O[C@@H]2c3ccccc3C[C@H]2N2CCC[C@@H](N)C2)c(Cl)c1	73.29% and 91.21%	7.46% and 4.9%	56.22% and 31.47%	0% and 0.69%	5.75% and 15.56%	52.21% and 86.67%	100% and 99.31%	36.32% and 63.64%	66.37% and 84.44%	402 and 144
COc1ccc2nc3ccc(OC)cc3c(SCCCN)c2c1.Cl	45% and 53.85%	69.73% and 94.1%		23.54% and 11.4%			76.46% and 88.6%	2.07% and 0.82%	6.23% and 18.52%	1266 and 1798

Same assay, conditions: human, 48 h, 10 µM, compound concentration 10 uM

Compound	Population Mitotic Cells (%)
COc1ccc2nc3ccc(OC)cc3c(SCCCN)c2c1.Cl	55% and 46.15%
